# Published values collected from several papers.
# Compare with care: the assays were run in different laboratories.
# Target: 3-phosphoinositide-dependent protein kinase 1 (PDPK1, Homo sapiens, UniProt O15530)
# Residues used in one study (O15530 1-556): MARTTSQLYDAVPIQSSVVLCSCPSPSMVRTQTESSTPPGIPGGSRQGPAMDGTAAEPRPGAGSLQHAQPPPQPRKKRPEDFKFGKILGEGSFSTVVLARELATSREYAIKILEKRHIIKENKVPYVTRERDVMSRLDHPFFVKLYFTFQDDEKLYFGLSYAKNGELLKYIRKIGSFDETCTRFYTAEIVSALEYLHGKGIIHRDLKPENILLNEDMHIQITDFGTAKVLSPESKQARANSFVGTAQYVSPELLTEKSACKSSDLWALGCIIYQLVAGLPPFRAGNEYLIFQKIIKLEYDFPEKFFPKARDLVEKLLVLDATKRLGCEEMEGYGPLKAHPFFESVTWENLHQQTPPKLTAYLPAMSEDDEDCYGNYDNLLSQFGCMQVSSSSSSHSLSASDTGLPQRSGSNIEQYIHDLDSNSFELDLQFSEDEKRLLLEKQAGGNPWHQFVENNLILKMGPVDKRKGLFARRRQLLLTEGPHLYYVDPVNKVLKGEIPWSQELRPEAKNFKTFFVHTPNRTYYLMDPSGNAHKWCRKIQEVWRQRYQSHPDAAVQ
SMILES,assay,conditions,measurement,result
Nc1ncnc2occ(-c3ccc(NC(=O)Nc4cc(C(F)(F)F)ccc4F)cc3)c12,"cell-free assay, inhibitor",20 µM,remaining signal,4.3%
Cc1cnc(NC2CCOCC2)nc1-n1cnc(C(=O)NC(CN)c2cc(F)cc(Cl)c2)c1 (centres unmarked),"enzyme activity, inhibitor, radiometric",1 µM,remaining activity,84%
CC(C)(C)C(=O)c1sc(NC2CCCCC2)nc1N,"enzyme activity, inhibitor",10 µM,remaining activity,108%
O=C1NC(c2ccccn2)Sc2ccccc21 (centres unmarked),"cell-free assay, competition with immobilised ligand",1 µM,remaining binding,97%
CCN(CC)CCNC(=O)c1c(C)[nH]c(/C=C2\C(=O)Nc3ccc(F)cc32)c1C,cell-free assay,0.5 µM,remaining signal,81.6%
CC(C)(C)c1nc(-c2cccc(NS(=O)(=O)c3c(F)cccc3F)c2F)c(-c2ccnc(N)n2)s1,"enzyme activity, inhibitor, radiometric",1 µM,remaining activity,94%
COc1cc(Nc2cnc(C#N)c(O[C@H](C)CN(C)C)n2)ncc1-c1cnn(C)c1,"enzyme activity, inhibitor, radiometric",10 µM,remaining activity,76%
Cc1sc(C(=O)NC2COC2)cc1-n1cc(NC(=O)Nc2c(F)cccc2Cl)cn1,"enzyme activity, inhibitor",10 µM,remaining activity,99.2%
CCCOc1ccc(OC)c(F)c1C(=O)c1ccc(C(=O)N[C@@H]2CNC[C@H]2NC(=O)c2ccc3[nH]ncc3c2)cc1,"enzyme activity, inhibitor",10 µM,remaining activity,102%
COc1cc(Cl)c(C(=O)N[C@@H](CN[C@H]2CC[C@@H](N)CC2)Cc2ccc(C#N)cc2)cc1-c1ccc(CN[C@H](C)c2ccc(C)cc2)o1,"enzyme activity, inhibitor",1 µM,remaining activity,73%
Nc1nc(Nc2ccccc2)sc1C(=O)c1c(F)cccc1F,"enzyme activity, inhibitor",10 µM,remaining activity,65%
Cc1ccc(C(=O)Nc2ccc(CN3CCN(C)CC3)c(C(F)(F)F)c2)cc1C#Cc1cnc2cccnn12,"enzyme activity, inhibitor",23.5 nM,remaining activity,94%
COc1ccc(COc2ccc(Cc3cnc(N)nc3N)cc2OC)cc1,cell-free assay,0.5 µM,remaining signal,89.4%
Oc1cccc(-c2nc(N3CCOCC3)c3oc4ncccc4c3n2)c1,"enzyme activity, inhibitor",10 µM,remaining activity,107%
CNC(=O)Nc1ccc2c(c1)[C@@]1(CC2)OC(=O)N(CC(=O)N(Cc2ccc(F)cc2)[C@@H](C)C(F)(F)F)C1=O,"cell-free assay, competition with immobilised ligand",1 µM,remaining binding,85%
CS(=O)(=O)CCNCc1ccc(-c2ccc3ncnc(Nc4ccc(OCc5cccc(F)c5)c(Cl)c4)c3c2)o1,cell-free assay,0.5 µM,remaining signal,86.4%
c1ccc(N2CCN(Cc3nc4ccccc4[nH]3)CC2)nc1,"binding, competition with immobilised ligand",1 µM,remaining binding,89%
C[S+]([O-])c1ccc(-c2nc(-c3ccncc3)c(-c3ccc(F)cc3)[nH]2)cc1 (centres unmarked),cell-free assay,0.5 µM,remaining signal,96.3%
CCCCN(CCCC)C(=O)CN1C[C@H](c2cc(OC)c3c(c2)OCO3)[C@@H](C(=O)O)[C@@H]1CC(C)(C)CCC,"cell-free assay, competition with immobilised ligand",1 µM,remaining binding,100%
CC(C)(C)c1nc2c3cc[nH]c(=O)c3c3cc(F)ccc3c2[nH]1,cell-free assay,0.5 µM,remaining signal,27%
CC(=O)C1=C(C)N(c2cccc(C(F)(F)F)c2)C(=O)N[C@@H]1c1ccc(C#N)nc1,"cell-free assay, competition with immobilised ligand",1 µM,remaining binding,93.4%
Cc1ccc(C(=O)NCc2ccsc2)cc1C#Cc1cn(C(C)C)c2ncnc(N)c12,"enzyme activity, inhibitor",1 µM,activity vs control,98%
O=C(O)c1cc(-c2ccc(C3CCNCC3)cc2)c2ccc(-c3ccc(C(F)(F)F)cc3)cc2c1,"cell-free assay, competition with immobilised ligand",1 µM,remaining binding,100%
CC(C)(O)[C@H]1CC[C@H](Nc2ccc3ncc(-c4cccc(C(F)(F)F)c4)n3n2)CC1,"enzyme activity, inhibitor",1 µM,remaining activity,105%
O=C(Nc1cnn(-c2csc(C(=O)NC3COC3)c2)c1)Nc1ccccc1Cl,"enzyme activity, inhibitor",5 µM,remaining activity,101%
COCCOc1nc(-c2ccc(Cl)nc2)nc2c1CN(C(=O)c1ncn3ccccc13)CC2,"cell-free assay, competition with immobilised ligand",0.1 µM,remaining binding,90%
